The subject of this test is NCI-H460. Put plainly: Cytotoxicity against human NCI-H460 cells assessed as reduction in cell viability incubated for 48 hrs by MTT assay. The following applies: NCI-H460, 48 h. In kind it is functional, cell-based. An outline of the steps: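 H-460 non-small-cell lung carcinoma cells in RPMI-1640 with 10% FBS and 1% penicillin/streptomycin, used within 28 passages per frozen batch. Seeded at 3.33 × 10^4 cells/mL, adhered 24 h, then treated 48 h. Ten concentrations from 30 μM down by 0.3164-fold serial dilution; 1% DMSO negative control, doxorubicin positive control.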
(Tetrazolium assays rely on reduction of a dye to a coloured formazan, in cell work by metabolically active cells.)

The structures appear in SMILES notation. pIC50: −log10 of the molar value.

By pIC50 is commonly meant the IC50 on a negative log10 scale, so that one unit is a factor of ten. Take `CCCC[C@@H](C)C[C@@H](C)C(=O)N(C)[C@@H](CC(C)C)C(=O)N[C@H](C(=O)N(C)[C@H](C(=O)N1C[C@@H](O)C[C@H]1C(=O)O)C(C)C)[C@@H](C)OC(C)=O`: the pIC50 is 6.29.
In the case of `CCCC[C@@H](C)C[C@@H](C)C(=O)N(C)[C@@H](CC(C)C)C(=O)N[C@H](C(=O)N[C@H](C(=O)N1CCC[C@H]1C(=O)N1C(=O)C=C[C@@H]1C)C(C)C)[C@@H](C)OC(C)=O` it was 7.16; in that of `CCCC[C@@H](C)C[C@@H](C)C(=O)N(C)[C@@H](CC(C)C)C(=O)N[C@H](C(=O)N(C)[C@H](C(=O)N1CCC[C@H]1C(=O)N1C(=O)C=C[C@@H]1C)C(C)C)[C@@H](C)OC(C)=O`, 6.04; in that of `CCCC[C@@H](C)C[C@@H](C)C(=O)N(C)[C@@H](CC(C)C)C(=O)N[C@H](C(=O)N(C)[C@H](C(=O)N1CCC[C@H]1C(=O)N1C(=O)CC[C@@H]1C)C(C)C)[C@@H](C)O`, under 4.52.
Turning to `CCCC[C@@H](C)C[C@@H](C)C(=O)N(C)[C@@H](CC(C)C)C(=O)N[C@H](C(=O)N(C)[C@H](C(=O)N1C[C@@H](O)C[C@H]1C(=O)N1C(=O)CC[C@@H]1C)C(C)C)[C@@H](C)O`, the pIC50 is 5.70.
As to `CCCC[C@@H](C)C[C@@H](C)C(=O)N(C)[C@@H](CC(C)C)C(=O)N[C@H](C(=O)N(C)[C@H](C(=O)N1C[C@@H](O)C[C@H]1C(=O)N1C(=O)C=C[C@@H]1C)C(C)C)[C@@H](C)O`, the pIC50 was 7.12.
For the compound `CCCC[C@@H](C)C[C@@H](C)C(=O)N(C)[C@@H](C=C(C)C)C(=O)N[C@H](C(=O)N(C)[C@H](C(=O)N1C[C@@H](O)C[C@H]1C(=O)N1C(=O)C=C[C@@H]1C)C(C)C)[C@@H](C)O`, the pIC50 was 6.80.
Under `CCCC[C@@H](C)C[C@@H](C)C(=O)N(C)[C@@H](CC(C)C)C(=O)N[C@H](C(=O)N(C)[C@H](C(=O)N1CCC[C@H]1C(=O)N1C(=O)CC[C@@H]1C)C(C)C)[C@@H](C)OC(C)=O` stands 5.30; under `CCCC[C@@H](C)C[C@@H](C)C(=O)N(C)[C@@H](CC(C)C)C(=O)N[C@H](C(=O)N(C)[C@H](C(=O)N1CCC[C@H]1C(=O)N1C(=O)C=C[C@@H]1C)C(C)C)[C@@H](C)O`, 6.19; under `CCCC[C@@H](C)C[C@@H](C)C(=O)N(C)[C@@H](CC(C)C)C(=O)N[C@H](C(=O)N(C)[C@H](C(=O)N1C[C@@H](O)C[C@H]1C(=O)N1C(=O)C=C[C@@H]1C)C(C)C)[C@@H](C)OC(C)=O`, 8.22.
Regarding `CCCC[C@@H](C)C[C@@H](C)C(=O)N(C)[C@@H](C=C(C)C)C(=O)N[C@H](C(=O)N(C)[C@H](C(=O)N1CCC[C@H]1C(=O)N1C(=O)C=C[C@@H]1C)C(C)C)[C@@H](C)OC(C)=O`, the pIC50 was 6.00.
Consider `CCCCCC[C@@H](C)C(=O)N(C)[C@@H](CC(C)C)C(=O)N[C@H](C(=O)N(C)[C@H](C(=O)N1C[C@@H](O)C[C@H]1C(=O)N1C(=O)C=C[C@@H]1C)C(C)C)[C@@H](C)OC(C)=O`, for which the pIC50 was 7.33.
Under `CCCC[C@@H](C)C[C@@H](C)C(=O)N(C)[C@@H](CC(C)C)C(=O)N[C@H](C(=O)N(C)[C@H](C(=O)N1C[C@@H](O)C[C@H]1C(=O)N1C(=O)C=C[C@@H]1C)C(C)C)[C@@H](C)OC(=O)CC` stands 6.70; under `CCCC[C@@H](C)C[C@@H](C)C(=O)N(C)[C@@H](CC(C)C)C(=O)N[C@H](C(=O)N(C)[C@H](C(=O)N1C[C@@H](O)C[C@H]1C(=O)N1C(=O)CC[C@@H]1C)C(C)C)[C@@H](C)OC(C)=O`, 5.55.
In the case of `CCCC[C@@H](C)C[C@@H](C)C(=O)N(C)[C@@H](C=C(C)C)C(=O)N[C@H](C(=O)N(C)[C@H](C(=O)N1C[C@@H](O)C[C@H]1C(=O)N1C(=O)C=C[C@@H]1C)C(C)C)[C@@H](C)OC(C)=O` it was 7.43; in that of `CCCCCC[C@@H](C)C(=O)N(C)[C@@H](CC(C)C)C(=O)N[C@H](C(=O)N(C)[C@H](C(=O)N1CCC[C@H]1C(=O)N1C(=O)C=C[C@@H]1C)C(C)C)[C@@H](C)OC(C)=O`, 6.26.
In the case of `COc1cccc2c1C(=O)c1c(O)c3c(c(O)c1C2=O)C[C@@](O)(C(=O)CO)C[C@@H]3O[C@H]1C[C@H](N)[C@H](O)[C@H](C)O1` [DOXORUBICIN] it was 6.74.

Values taken from ChEMBL document CHEMBL4334487, “Cytotoxic Microcolin Lipopeptides from the Marine Cyanobacterium Moorea producens” (J Nat Prod, 2019).
